Measured values as given in ChEMBL document CHEMBL4138298, “Synthesis of Novel Tetrahydroisoquinoline CXCR4 Antagonists with Rigidified Side-Chains” (ACS Med Chem Lett, 2018).
Calls of active or inactive are those of the source. The rule behind the calls is not given here.

Tests used:
[1] = biological target: T1, C-X-C chemokine receptor type 4 (Homo sapiens, UniProt P61073); assay: Antagonist activity at CXCR4 in human CCRF-CEM cells assessed as inhibition of CXCL12-mediated calcium flux incubated for 25 mins followed by CXCL12 stimulation measured for 90 secs; assay type: functional, cell-based
T1 sequence (P61073 whole entry): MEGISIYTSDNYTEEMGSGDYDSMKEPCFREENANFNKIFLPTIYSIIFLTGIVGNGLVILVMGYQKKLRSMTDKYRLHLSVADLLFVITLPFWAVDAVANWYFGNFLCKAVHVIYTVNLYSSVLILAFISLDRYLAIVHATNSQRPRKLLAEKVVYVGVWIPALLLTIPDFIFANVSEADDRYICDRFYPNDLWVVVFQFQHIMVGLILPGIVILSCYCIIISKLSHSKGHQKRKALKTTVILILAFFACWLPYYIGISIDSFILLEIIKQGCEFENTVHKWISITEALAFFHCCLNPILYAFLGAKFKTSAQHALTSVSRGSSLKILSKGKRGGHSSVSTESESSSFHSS

[2] = biological target: T2, Muscarinic acetylcholine receptor M3 (Homo sapiens, UniProt P20309); assay: Antagonist activity at mAChR M3 in human CCRF-CEM cells assessed as inhibition of acetylcholine-mediated calcium flux incubated for 25 mins followed by acetylcholine stimulation measured for 90 secs; assay type: functional, cell-based
Target sequence in this assay (P20309 whole entry): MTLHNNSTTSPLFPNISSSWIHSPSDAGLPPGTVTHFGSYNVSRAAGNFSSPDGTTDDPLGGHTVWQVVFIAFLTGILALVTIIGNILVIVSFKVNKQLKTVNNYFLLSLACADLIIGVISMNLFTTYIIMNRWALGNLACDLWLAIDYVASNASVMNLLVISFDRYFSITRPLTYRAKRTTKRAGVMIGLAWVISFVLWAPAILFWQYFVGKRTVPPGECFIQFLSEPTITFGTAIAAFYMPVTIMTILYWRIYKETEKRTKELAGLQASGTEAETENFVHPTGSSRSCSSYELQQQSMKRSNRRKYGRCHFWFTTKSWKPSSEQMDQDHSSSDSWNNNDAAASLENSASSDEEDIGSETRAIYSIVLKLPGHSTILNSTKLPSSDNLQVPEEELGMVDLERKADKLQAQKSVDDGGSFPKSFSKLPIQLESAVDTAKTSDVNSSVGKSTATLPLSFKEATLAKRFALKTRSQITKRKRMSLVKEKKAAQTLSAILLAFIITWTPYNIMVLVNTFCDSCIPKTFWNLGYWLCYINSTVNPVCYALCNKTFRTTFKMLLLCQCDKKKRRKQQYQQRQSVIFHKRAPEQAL

[3] = Permeability of the compound in pH 7.4 buffer after 4 hrs by PAMPA; assay type: ADME; conditions: read-out: permeability
Method in brief: (§1)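 Parallel artificial membrane permeability assay (PAMPA) for passive transcellular permeability, run at pH 7.4 and at pH 5.5, with permeability reported in nm/s.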

[4] = biological target: Cytochrome P450 2D6 (Homo sapiens, UniProt P10635); assay: Inhibition of recombinant human CYP2D6 expressed in insect microsomes using AMMC as substrate preincubated for 30 mins followed by NADPH addition measured after 45 mins by fluorescence assay; assay type: ADME
Sequence of Cytochrome P450 2D6 (P10635 whole entry): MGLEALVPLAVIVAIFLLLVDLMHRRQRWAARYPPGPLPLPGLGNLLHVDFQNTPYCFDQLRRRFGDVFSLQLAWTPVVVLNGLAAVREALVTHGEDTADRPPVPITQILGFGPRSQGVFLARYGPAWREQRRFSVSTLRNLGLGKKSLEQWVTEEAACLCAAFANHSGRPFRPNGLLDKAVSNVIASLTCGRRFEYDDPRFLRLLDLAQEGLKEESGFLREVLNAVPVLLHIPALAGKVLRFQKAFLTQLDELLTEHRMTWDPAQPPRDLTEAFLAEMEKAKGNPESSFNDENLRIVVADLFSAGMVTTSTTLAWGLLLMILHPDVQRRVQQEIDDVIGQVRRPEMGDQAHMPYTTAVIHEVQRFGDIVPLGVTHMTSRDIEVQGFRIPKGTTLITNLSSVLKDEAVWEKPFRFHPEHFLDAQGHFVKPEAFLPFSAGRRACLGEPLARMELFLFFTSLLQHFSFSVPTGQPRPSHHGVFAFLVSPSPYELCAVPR

[5] = biological target: Cytochrome P450 3A4 (Homo sapiens, UniProt P08684); assay: Inhibition of CYP3A4 (unknown origin) using BFC as substrate; assay type: ADME
Sequence of Cytochrome P450 3A4 (P08684 whole entry): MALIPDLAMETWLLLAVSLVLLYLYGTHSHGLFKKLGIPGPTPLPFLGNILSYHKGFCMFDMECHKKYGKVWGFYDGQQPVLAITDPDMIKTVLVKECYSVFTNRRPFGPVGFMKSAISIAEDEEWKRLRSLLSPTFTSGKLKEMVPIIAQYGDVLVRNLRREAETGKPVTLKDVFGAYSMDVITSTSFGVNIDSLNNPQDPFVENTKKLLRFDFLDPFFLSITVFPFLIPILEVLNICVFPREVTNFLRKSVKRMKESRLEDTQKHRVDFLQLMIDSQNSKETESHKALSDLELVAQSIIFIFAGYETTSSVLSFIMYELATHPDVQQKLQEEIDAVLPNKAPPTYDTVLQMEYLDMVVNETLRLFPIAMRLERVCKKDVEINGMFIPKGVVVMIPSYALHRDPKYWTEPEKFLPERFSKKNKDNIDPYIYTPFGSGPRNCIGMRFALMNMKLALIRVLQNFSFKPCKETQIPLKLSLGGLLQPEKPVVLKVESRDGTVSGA

[6] = Metabolic stability in mouse liver microsomes assessed as parent compound remaining; assay type: ADME, microsome
[7] = Metabolic stability in rat liver microsomes assessed as parent compound remaining; assay type: ADME, microsome
[8] = Metabolic stability in human liver microsomes assessed as parent compound remaining; assay type: ADME, microsome
[9] = biological target: T1, C-X-C chemokine receptor type 4; assay: Agonist activity at CXCR4 in human CCRF-CEM cells assessed as increase in calcium flux incubated for 90 secs; assay type: functional, cell-based
[10] = biological target: T2, Muscarinic acetylcholine receptor M3; assay: Agonist activity at mAChR M3 in human CCRF-CEM cells assessed as increase in calcium flux incubated for 90 secs; assay type: functional, cell-based
Target sequence in this assay (P20309 whole entry, looked up): as the sequence (P20309 whole entry) above

[11] = biological target: Cytochrome P450 2C19 (Homo sapiens, UniProt P33261); assay: Inhibition of CYP2C19 (unknown origin); assay type: ADME
Sequence of Cytochrome P450 2C19 (P33261 whole entry): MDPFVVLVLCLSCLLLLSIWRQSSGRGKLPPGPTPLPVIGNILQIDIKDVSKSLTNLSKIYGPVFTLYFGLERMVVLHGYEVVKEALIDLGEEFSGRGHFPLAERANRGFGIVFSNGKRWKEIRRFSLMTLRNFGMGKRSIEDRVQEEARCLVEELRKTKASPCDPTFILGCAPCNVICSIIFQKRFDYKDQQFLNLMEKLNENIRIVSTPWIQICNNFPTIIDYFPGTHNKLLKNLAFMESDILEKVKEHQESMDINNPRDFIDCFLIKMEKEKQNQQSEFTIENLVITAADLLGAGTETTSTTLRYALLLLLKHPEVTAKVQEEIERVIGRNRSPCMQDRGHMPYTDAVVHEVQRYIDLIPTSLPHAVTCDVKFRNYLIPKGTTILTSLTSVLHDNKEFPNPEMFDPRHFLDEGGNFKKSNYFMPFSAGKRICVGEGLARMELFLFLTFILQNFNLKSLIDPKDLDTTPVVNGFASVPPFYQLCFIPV

[12] = Permeability of the compound in pH 5.5 buffer after 4 hrs by PAMPA; assay type: ADME; conditions: for Papp at 4 h: PAMPA, pH 5.5, read-out: permeability; for permeability: pampa, pH 5.5, 4 h, 4 h; method in brief: as §1
[13] = biological target: T3, Cytochrome P450 2C8 (Homo sapiens, UniProt P10632); assay: Inhibition of CYP2C8 (unknown origin); assay type: ADME
T3 sequence (P10632 whole entry): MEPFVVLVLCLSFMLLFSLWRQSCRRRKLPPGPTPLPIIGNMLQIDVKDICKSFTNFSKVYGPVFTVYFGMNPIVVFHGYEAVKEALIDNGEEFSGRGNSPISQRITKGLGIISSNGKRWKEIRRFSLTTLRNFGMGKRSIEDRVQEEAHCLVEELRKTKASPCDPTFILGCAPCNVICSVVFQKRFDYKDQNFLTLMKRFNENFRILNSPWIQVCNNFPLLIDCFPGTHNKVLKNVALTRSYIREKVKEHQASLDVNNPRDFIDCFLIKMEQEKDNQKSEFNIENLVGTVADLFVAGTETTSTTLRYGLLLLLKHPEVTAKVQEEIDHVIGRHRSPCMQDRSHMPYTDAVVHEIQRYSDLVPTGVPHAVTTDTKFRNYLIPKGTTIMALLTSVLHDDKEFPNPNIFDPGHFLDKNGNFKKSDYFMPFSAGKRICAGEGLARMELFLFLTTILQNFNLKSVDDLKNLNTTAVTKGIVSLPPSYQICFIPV

[14] = biological target: T2, Muscarinic acetylcholine receptor M3; assay: Antagonist activity at mAChR M3 in human CCRF-CEM cells assessed as inhibition of acetylcholine-mediated calcium flux incubated for 25 mins followed by acetylcholine stimulation measured for 90 secs relative to control; assay type: functional, cell-based; also: test concentration or dose not given here
Target sequence in this assay (P20309 whole entry, looked up): as the sequence (P20309 whole entry) above

[15] = biological target: T4, Cytochrome P450 1A2 (Homo sapiens, UniProt P05177); assay: Inhibition of CYP1A2 (unknown origin); assay type: ADME
T4 sequence (P05177 whole entry): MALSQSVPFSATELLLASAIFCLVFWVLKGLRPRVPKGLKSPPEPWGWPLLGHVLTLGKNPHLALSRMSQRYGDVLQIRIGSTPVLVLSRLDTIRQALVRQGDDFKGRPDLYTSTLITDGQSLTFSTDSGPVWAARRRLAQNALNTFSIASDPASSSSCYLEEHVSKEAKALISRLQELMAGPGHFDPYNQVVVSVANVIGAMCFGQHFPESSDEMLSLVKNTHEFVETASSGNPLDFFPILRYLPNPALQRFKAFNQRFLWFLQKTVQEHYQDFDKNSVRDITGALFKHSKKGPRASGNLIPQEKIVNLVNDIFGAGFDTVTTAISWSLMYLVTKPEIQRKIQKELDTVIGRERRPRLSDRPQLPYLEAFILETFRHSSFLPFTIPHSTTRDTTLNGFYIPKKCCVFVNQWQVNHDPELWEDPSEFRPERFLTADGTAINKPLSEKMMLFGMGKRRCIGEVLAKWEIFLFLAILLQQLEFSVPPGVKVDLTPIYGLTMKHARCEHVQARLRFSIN

[16] = biological target: Cytochrome P450 2C9 (Homo sapiens, UniProt P11712); assay: Inhibition of CYP2C9 (unknown origin); assay type: ADME
Sequence of Cytochrome P450 2C9 (P11712 whole entry): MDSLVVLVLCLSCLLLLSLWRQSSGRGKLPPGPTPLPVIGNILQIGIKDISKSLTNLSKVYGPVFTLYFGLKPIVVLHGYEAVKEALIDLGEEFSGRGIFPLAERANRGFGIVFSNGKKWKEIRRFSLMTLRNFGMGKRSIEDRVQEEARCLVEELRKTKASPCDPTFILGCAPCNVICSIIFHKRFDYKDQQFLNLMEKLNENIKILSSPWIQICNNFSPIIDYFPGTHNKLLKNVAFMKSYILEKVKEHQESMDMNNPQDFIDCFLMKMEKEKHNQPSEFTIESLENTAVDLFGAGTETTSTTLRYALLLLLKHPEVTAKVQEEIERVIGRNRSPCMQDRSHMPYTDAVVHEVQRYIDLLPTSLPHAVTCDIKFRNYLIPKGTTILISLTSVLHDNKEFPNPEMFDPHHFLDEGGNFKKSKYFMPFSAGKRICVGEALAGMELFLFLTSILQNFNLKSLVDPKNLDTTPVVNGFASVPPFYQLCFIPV

[17] = biological target: T5, Cytochrome P450 2B6 (Homo sapiens, UniProt P20813); assay: Inhibition of CYP2B6 (unknown origin); assay type: ADME
T5 sequence (P20813 whole entry): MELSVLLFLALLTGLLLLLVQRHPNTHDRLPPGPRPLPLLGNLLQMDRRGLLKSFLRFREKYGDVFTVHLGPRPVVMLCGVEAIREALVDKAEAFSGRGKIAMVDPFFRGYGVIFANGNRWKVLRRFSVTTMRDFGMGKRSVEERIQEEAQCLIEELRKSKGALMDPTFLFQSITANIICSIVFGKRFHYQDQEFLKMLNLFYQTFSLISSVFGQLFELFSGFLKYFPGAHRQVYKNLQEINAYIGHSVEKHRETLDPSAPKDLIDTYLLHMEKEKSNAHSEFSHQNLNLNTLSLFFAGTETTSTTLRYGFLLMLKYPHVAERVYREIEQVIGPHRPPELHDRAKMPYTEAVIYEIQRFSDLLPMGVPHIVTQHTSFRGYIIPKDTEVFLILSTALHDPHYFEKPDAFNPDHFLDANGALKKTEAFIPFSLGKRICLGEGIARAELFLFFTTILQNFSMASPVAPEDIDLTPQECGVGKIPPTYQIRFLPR

[18] = biological target: T6, Cytochrome P450 2A6 (Homo sapiens, UniProt P11509); assay: Inhibition of CYP2A6 (unknown origin); assay type: ADME
T6 sequence (P11509 whole entry): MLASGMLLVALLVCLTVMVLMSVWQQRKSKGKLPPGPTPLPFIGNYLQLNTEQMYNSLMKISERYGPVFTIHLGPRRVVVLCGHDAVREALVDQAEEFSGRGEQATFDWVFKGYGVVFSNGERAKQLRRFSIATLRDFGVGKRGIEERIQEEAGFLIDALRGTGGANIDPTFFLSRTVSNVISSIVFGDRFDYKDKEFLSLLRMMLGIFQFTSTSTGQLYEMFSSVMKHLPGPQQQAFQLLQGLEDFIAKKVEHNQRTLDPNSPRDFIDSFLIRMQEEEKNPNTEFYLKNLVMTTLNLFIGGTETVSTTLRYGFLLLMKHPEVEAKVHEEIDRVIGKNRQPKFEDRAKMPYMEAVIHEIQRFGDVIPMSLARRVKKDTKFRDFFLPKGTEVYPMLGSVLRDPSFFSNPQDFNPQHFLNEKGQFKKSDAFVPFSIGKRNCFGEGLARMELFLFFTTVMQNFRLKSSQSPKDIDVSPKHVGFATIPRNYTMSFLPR

| IC50 [1] [µM] | IC50 [2] [µM] | Papp at 4 h [3] [×10⁻⁶ cm/s] | IC50 [4] [µM] | IC50 [5] [µM] | Stability [6] [%] | Stability [7] [%] | Stability [8] [%] | Papp at 4 h [12] [×10⁻⁶ cm/s] | Compound | other results |
| --- | --- | --- | --- | --- | --- | --- | --- | --- | --- | --- |
| 0.28 | > 33 | 1.2 | 0.76 | 10 | 44 | 51 | 39 |  | N[C@H]1CC[C@H](CN(C[C@H]2Cc3ccccc3CN2)[C@H]2CCCc3cccnc32)CC1 |  |
| 0.01 | 0.61 | 57 |  |  | 4 | 4 | 100 |  | NC/C=C\CN(C[C@H]1Cc2ccccc2CN1)[C@H]1CCCc2cccnc21 |  |
|  | 11 | 1.3 | 0.54 |  | 3 | 1 | 44 |  | FC1(F)CCC(NC/C=C\CN(C[C@H]2Cc3ccccc3CN2)[C@H]2CCCc3cccnc32)CC1 | Activity [9]: Active; Activity [10]: Active |
| 0.044 | 8.8 | 22 | 0.14 | 2.4 | 61 | 72 | 97 |  | C/C(CN)=C(/F)CN(C[C@H]1Cc2ccccc2CN1)[C@H]1CCCc2cccnc21 | IC50 [11]: 19 µM |
| 0.21 | > 16 | 11 | 0.47 |  | 2 | 2 | 73 | 1.3 | NC(=O)NC/C=C\CN(C[C@H]1Cc2ccccc2CN1)[C@H]1CCCc2cccnc21 |  |
|  | 9.6 | 55 | 0.19 | 13 | 1 | 6 | 51 | 28 | C/C(CN(C[C@H]1Cc2ccccc2CN1)[C@H]1CCCc2cccnc21)=C(\F)CN |  |
| 0.013 | 13 |  | 0.27 |  | 4 |  |  |  | NCC1CC1CN(C[C@H]1Cc2ccccc2CN1)[C@H]1CCCc2cccnc21 (single isomer, unassigned; diastereomer 2) | permeability [12]: 8.8 ×10⁻⁶ cm/s |
|  | 10 |  | 12 |  | 92 | 86 | 63 |  | NC[C@H]1CC[C@H](CN(C[C@H]2Cc3ccccc3CN2)[C@H]2CCCc3cccnc32)CC1 | IC50 [13]: 4.1 µM; IC50 [11]: 9.1 µM |
|  | 1.1 | 25 | 0.088 | > 20 | 2 | 2 | 96 | 8.3 | C/C(=C/CN)CN(C[C@H]1Cc2ccccc2CN1)[C@H]1CCCc2cccnc21 |  |
| 1.8 | > 17 | 70 | 0.11 | 1.8 | 15 | 61 | 35 |  | C/C(CN(C[C@H]1Cc2ccccc2CN1)[C@H]1CCCc2cccnc21)=C(/F)CN | IC50 [13]: 18 µM |
|  |  |  |  |  |  |  |  |  | NCC1CC1CN(C[C@H]1Cc2ccccc2CN1)[C@H]1CCCc2cccnc21 (single isomer, unassigned; diastereomer 1) [listing 1 of 2 here] | inhibition [14]: 51% |
| 0.0086 | 0.032 | 1.1 | < 0.027 | > 20 | 2 | 1 | 100 | 0.4 | C/C(=C/CN(C[C@H]1Cc2ccccc2CN1)[C@H]1CCCc2cccnc21)CN |  |
| 0.028 | 0.77 | 49 | 0.059 | 15 | 2 | 2 | 100 | 5 | C/C(CN)=C(\F)CN(C[C@H]1Cc2ccccc2CN1)[C@H]1CCCc2cccnc21 |  |
|  | > 16 | 83 |  |  | 11 | 34 | 100 | 26 | NC/C=C/CN(C[C@H]1Cc2ccccc2CN1)[C@H]1CCCc2cccnc21 | inhibition (INH) ([13]; human): Not Active; inhibition (INH) ([11]; human): Not Active; inhibition (INH) [15]: Not Active; inhibition (INH) [16]: Not Active; inhibition (INH) [17]: Not Active; inhibition (INH) [18]: Not Active |
| 0.23 | 23 |  | 0.18 |  | 2 | 1 | 65 | 17 | NCC1=C(CN(C[C@H]2Cc3ccccc3CN2)[C@H]2CCCc3cccnc32)CCCC1 |  |
| 0.0064 | > 33 | 13 | 0.54 |  | 1 | 1 | 100 |  | NCC1CC1CN(C[C@H]1Cc2ccccc2CN1)[C@H]1CCCc2cccnc21 (single isomer, unassigned; diastereomer 1) [listing 2 of 2 here] | permeability [12]: 0.8 ×10⁻⁶ cm/s |

| Compound | IC50 [1] [µM] | IC50 [2] [µM] | Papp at 4 h [3] [×10⁻⁶ cm/s] | IC50 [4] [µM] | IC50 [5] [µM] | Stability [6] [%] | Stability [7] [%] | Stability [8] [%] | Papp at 4 h [12] [×10⁻⁶ cm/s] | other results |
| --- | --- | --- | --- | --- | --- | --- | --- | --- | --- | --- |
| N[C@H]1CC[C@@H](N(C[C@H]2Cc3ccccc3CN2)[C@H]2CCCc3cccnc32)CC1 | 1.8 | > 33 |  | 0.081 | > 20 | 56 | 24 | 86 | 1 |  |
| N[C@H]1CC[C@H](N(C[C@H]2Cc3ccccc3CN2)[C@H]2CCCc3cccnc32)CC1 | 0.034 | > 33 | 3.7 | 2.5 | > 20 | 77 | 71 | 95 | 0.6 |  |
